Results: ChEMBL document CHEMBL1122406, “Bis(bioreductive) alkylating agents: synthesis and biological activity in a nude mouse human carcinoma model” (1983)

Tests used:
[1] = test system: EBV-positive nasopharyngeal cell line; experiment: EBV-positive nasopharyngeal colony count obtained from the examination of uniform plate surface areas after a dose of 1.34 ug/mL from Experiment B; type: functional, human gammaherpesvirus 4
Outline: (§1)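 Modified clonogenic assay in D98/HR1 cells from 3-4-day-old monolayer cultures. Drug diluted into warm McCoy's 5A medium; quinones first dissolved in dichloromethane, then diluted in 95% ethanol. Cells at 4.0 × 10^5/mL exposed for 1 h at 37 °C, washed twice, then plated in 0.3% agar CMRL 1066 medium over a 0.5% agar base, 6.7 × 10^4 cells/plate. Survival is expressed relative to control.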

[2] = test system: EBV-positive nasopharyngeal cell line; experiment: EBV-positive nasopharyngeal colony count obtained from the examination of uniform plate surface areas after a dose of 2.68 ug/mL from Experiment B in mice; type: functional, human gammaherpesvirus 4
[3] = test system: EBV-positive nasopharyngeal cell line; experiment: EBV-positive nasopharyngeal colony count obtained from the examination of uniform plate surface areas after a dose of 0.67 ug/mL from Experiment B; type: functional, human gammaherpesvirus 4; outline: as §1
[4] = test system: EBV-positive nasopharyngeal cell line; experiment: EBV-positive nasopharyngeal colony count obtained from the examination of uniform plate surface areas after a dose of 0.067 ug/mL from Experiment B; type: functional, human gammaherpesvirus 4; outline: as §1
[5] = test system: Mus musculus; experiment: Base line measurement at a sample size of 4 after first week of 20 mg/kg dose administration in mice; type: functional
Outline: (§2)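 Nude mice pretreated with 0.5 mL rabbit anti-mouse thymocyte serum s.c., inoculated s.c. 7 days later with 1×10^7 D98/HR1 cells in PBS, and given a second serum dose two weeks later. Dosing started at tumors ~2-3 mm diameter, daily for 14 days, then 2 weeks off. Dose per kg from daily individual weights; Klucel vehicle. Group mean tumor volume (mm3) adjusted by analysis of covariance for base line.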

[6] = test system: Mus musculus; experiment: Base line measurement at a sample size of 4 after fourth week of 20 mg/kg dose administration in mice; type: functional; outline: as §2
[7] = test system: Mus musculus; experiment: Base line measurement at a sample size of 4 after second week of 20 mg/kg dose administration in mice; type: functional; outline: as §2
[8] = test system: Mus musculus; experiment: Base line measurement at a sample size of 5 after first week of 5 mg/kg dose administration in mice; type: functional; outline: as §2
[9] = test system: Mus musculus; experiment: Base line measurement at a sample size of 5 after fourth week of 5 mg/kg dose administration in mice; type: functional; outline: as §2
[10] = test system: Mus musculus; experiment: Base line measurement at a sample size of 5 after second week of 5 mg/kg dose administration in mice; type: functional; outline: as §2
[11] = test system: EBV-positive nasopharyngeal cell line; experiment: Percent colony reduction in cell growth in EBV-positive nasopharyngeal cell lines after in vitro exposure at 1.34 ug/mL
[12] = test system: EBV-positive nasopharyngeal cell line; experiment: Percent colony reduction in cell growth in EBV-positive nasopharyngeal cell lines after administration of 0.067 ug/mL dose
[13] = test system: EBV-positive nasopharyngeal cell line; experiment: Percent colony reduction in cell growth in EBV-positive nasopharyngeal cell lines (D98/HR1) after administration of 0.3 ug/mL dose; type: functional, human gammaherpesvirus 4
Outline: (§3)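 D98/HR1 cells from 3-4-day monolayer cultures, suspended at 4.0×10^5/mL and exposed to drug for 1 h at 37 °C. Quinones dissolved in dichloromethane, diluted in 95% ethanol, then in warm McCoy's 5A. Cells washed twice, plated in agar over an agar base at 6.7×10^4 cells/plate. Colony survival expressed relative to control, as percent reduction.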

[14] = test system: EBV-positive nasopharyngeal cell line; experiment: Percent colony reduction in cell growth in EBV-positive nasopharyngeal cell lines (D98/HR1) after administration of 100 ug/mL dose; type: functional, human gammaherpesvirus 4; outline: as §3
[15] = test system: EBV-positive nasopharyngeal cell line; experiment: EBV-positive nasopharyngeal cells (D98/HR1) survived at concentration of 0.3 ug/mL of compound; type: functional, human gammaherpesvirus 4; outline: as §1
[16] = test system: EBV-positive nasopharyngeal cell line; experiment: EBV-positive nasopharyngeal cells (D98/HR1) survived at concentration of 100 ug/mL of compound; type: functional, human gammaherpesvirus 4; outline: as §1
[17] = test system: EBV-positive nasopharyngeal cell line; experiment: Percent colony reduction in cell growth in EBV-positive nasopharyngeal cell lines (D98/HR1) after administration of 3.0 ug/mL dose; type: functional, human gammaherpesvirus 4; outline: as §3
[18] = test system: EBV-positive nasopharyngeal cell line; experiment: EBV-positive nasopharyngeal cells (D98/HR1) survived at concentration of 3.0 ug/mL of compound; type: functional, human gammaherpesvirus 4; outline: as §1
[19] = test system: EBV-positive nasopharyngeal cell line; experiment: EBV-positive nasopharyngeal colony count obtained from the examination of uniform plate surface areas after a dose of 10 ug/mL; type: functional, cell-based; settings: human gammaherpesvirus 4; outline: as §1
[20] = test system: EBV-positive nasopharyngeal cell line; experiment: Percent colony reduction in cell growth in EBV-positive nasopharyngeal cell lines after administration of 10 ug/mL dose; type: functional, cell-based; settings: human gammaherpesvirus 4; outline: as §3
[21] = test system: EBV-positive nasopharyngeal cell line; experiment: EBV-positive nasopharyngeal colony count obtained from the examination of uniform plate surface areas after a dose of 0.2 ug/mL; type: functional; outline: as §1
[22] = test system: EBV-positive nasopharyngeal cell line; experiment: Percent colony reduction in cell growth in EBV-positive nasopharyngeal cell lines after administration of 0.2 ug/mL dose; type: functional; outline: as §3
[23] = test system: EBV-positive nasopharyngeal cell line; experiment: EBV-positive nasopharyngeal colony count obtained from the examination of uniform plate surface areas after a dose of 6.0 ug/mL; type: functional, human gammaherpesvirus 4; outline: as §1
[24] = test system: EBV-positive nasopharyngeal cell line; experiment: Percent colony reduction in cell growth in EBV-positive nasopharyngeal cell lines after administration of 6.0 ug/mL dose; type: functional, human gammaherpesvirus 4; outline: as §3
[25] = test system: EBV-positive nasopharyngeal cell line; experiment: EBV-positive nasopharyngeal colony count obtained from the examination of uniform plate surface areas after a dose of 0.1 ug/mL; type: functional, human gammaherpesvirus 4; outline: as §1
[26] = test system: EBV-positive nasopharyngeal cell line; experiment: EBV-positive nasopharyngeal colony count obtained from the examination of uniform plate surface areas after a dose of 1.34 ug/mL; type: functional, human gammaherpesvirus 4; outline: as §1
[27] = test system: EBV-positive nasopharyngeal cell line; experiment: EBV-positive nasopharyngeal colony count obtained from the examination of uniform plate surface areas after a dose of 2.68 ug/mL; type: functional, human gammaherpesvirus 4; outline: as §1
[28] = test system: EBV-positive nasopharyngeal cell line; experiment: EBV-positive nasopharyngeal colony count obtained from the examination of uniform plate surface areas after a dose of 0.67 ug/mL; type: functional, human gammaherpesvirus 4; outline: as §1
[29] = test system: EBV-positive nasopharyngeal cell line; experiment: Percent colony reduction in cell growth in EBV-positive nasopharyngeal cell lines after administration of 1.34 ug/mL dose; type: functional, human gammaherpesvirus 4; outline: as §3
[30] = test system: EBV-positive nasopharyngeal cell line; experiment: Percent colony reduction in cell growth in EBV-positive nasopharyngeal cell lines after administration of 6.28 ug/mL dose; type: functional, human gammaherpesvirus 4; settings: in the assay text read “2.68 ug/mL” for “6.28 ug/mL”; outline: as §3
[31] = test system: EBV-positive nasopharyngeal cell line; experiment: Percent colony reduction in cell growth in EBV-positive nasopharyngeal cell lines after administration of 0.67 ug/mL dose; type: functional, human gammaherpesvirus 4; outline: as §3
[32] = test system: Mus musculus; experiment: Base line measurement at a sample size of 3 after first week of 20 mg/kg dose administration; type: functional; outline: as §2
[33] = test system: Mus musculus; experiment: Base line measurement at a sample size of 3 after fourth week of 20 mg/kg dose administration; type: functional; outline: as §2
[34] = test system: Mus musculus; experiment: Base line measurement at a sample size of 3 after second week of 20 mg/kg dose administration; type: functional; outline: as §2
[35] = test system: Mus musculus; experiment: Base line measurement at a sample size of 5 after first week of 5 mg/kg dose administration; type: functional; outline: as §2
[36] = test system: Mus musculus; experiment: Base line measurement at a sample size of 5 after fourth week of 5 mg/kg dose administration; type: functional; outline: as §2
[37] = test system: Mus musculus; experiment: Base line measurement at a sample size of 5 after second week of 5 mg/kg dose administration; type: functional; outline: as §2
[38] = test system: EBV-positive nasopharyngeal cell line; experiment: EBV-positive nasopharyngeal colony count obtained from the examination of uniform plate surface areas after a dose of 0.4 ug/mL from experiment B; type: functional, human gammaherpesvirus 4; outline: as §1
[39] = test system: EBV-positive nasopharyngeal cell line; experiment: EBV-positive nasopharyngeal colony count obtained from the examination of uniform plate surface areas after a dose of 0.004 ug/mL from experiment B; type: functional, human gammaherpesvirus 4; outline: as §1
[40] = test system: EBV-positive nasopharyngeal cell line; experiment: EBV-positive nasopharyngeal colony count obtained from the examination of uniform plate surface areas after a dose of 0.04 ug/mL from experiment A; type: functional, human gammaherpesvirus 4; outline: as §1
[41] = test system: EBV-positive nasopharyngeal cell line; experiment: EBV-positive nasopharyngeal colony count obtained from the examination of uniform plate surface areas after a dose of 0.04 ug/mL from experiment B; type: functional, human gammaherpesvirus 4; outline: as §1
[42] = test system: EBV-positive nasopharyngeal cell line; experiment: Percent colony reduction in cell growth in EBV-positive nasopharyngeal cell lines after administration of 0.004 ug/mL dose from experiment B; type: functional, human gammaherpesvirus 4; outline: as §3
[43] = test system: EBV-positive nasopharyngeal cell line; experiment: Percent colony reduction in cell growth in EBV-positive nasopharyngeal cell lines after administration of 0.04 ug/mL dose from experiment A; type: functional, human gammaherpesvirus 4; outline: as §3
[44] = test system: EBV-positive nasopharyngeal cell line; experiment: Percent colony reduction in cell growth in EBV-positive nasopharyngeal cell lines after administration of 0.04 ug/mL dose from experiment B; type: functional, human gammaherpesvirus 4; outline: as §3
[45] = test system: EBV-positive nasopharyngeal cell line; experiment: Percent colony reduction in cell growth in EBV-positive nasopharyngeal cell lines after administration of 0.4 ug/mL dose from experiment B; type: functional, human gammaherpesvirus 4; outline: as §3

Compound: CC(=O)OCC1=CC(=O)C=C(CCC2=CC(=O)C=C(COC(C)=O)C2=O)C1=O
- Survival [1]: 1.19
- Survival [2]: 1.35
- Survival [3]: 1.34
- Survival [4]: 0.7
- Baseline [5]: 34.53
- Baseline [6]: 360.23
- Baseline [7]: 94.83
- Baseline [8]: 69.66
- Baseline [9]: 358.79
- Baseline [10]: 162.76
- Reduction [11]: -19%
- Reduction [12]: 30%

Compound: CN(Cc1cnc2nc(N)nc(N)c2n1)c1ccc(C(=O)N[C@@H](CCC(=O)O)C(=O)O)cc1 [METHOTREXATE]
- Reduction [13]: 60%
- Reduction [14]: >99%
- Survival [15]: 0.4
- Survival [16]: <0.01

Compound: COc1cc([C@@H]2c3cc4c(cc3[C@@H](O[C@@H]3O[C@@H]5CO[C@@H](C)O[C@H]5[C@H](O)[C@H]3O)[C@H]3COC(=O)[C@H]23)OCO4)cc(OC)c1O [ETOPOSIDE]
- Reduction [17]: 70%
- Survival [18]: 0.3

Compound: CISPLATIN
- Survival [19]: 0.03
- Reduction [20]: 97%
- Survival ([21]; human gammaherpesvirus 4): 0.4
- Reduction ([22]; human gammaherpesvirus 4): 60%

Compound: CC[C@]1(O)C[C@@H]2CN(CCc3c([nH]c4ccccc34)[C@@](C(=O)OC)(c3cc4c(cc3OC)N(C)[C@H]3[C@@](O)(C(=O)OC)[C@H](OC(C)=O)[C@]5(CC)C=CCN6CC[C@]43[C@@H]65)C2)C1 [VINBLASTINE]
- Survival [23]: <0.01
- Reduction [24]: >99%

Compound: O=C1c2c(O)ccc(O)c2C(=O)c2c(NCCNCCO)ccc(NCCNCCO)c21 [MITOXANTRONE]
- Survival [25]: 0.33

Compound: O=C1C=C(CBr)C(=O)C(CCC2=CC(=O)C=C(CBr)C2=O)=C1
- Survival [26]: 0.77
- Survival [27]: 0.91
- Survival [28]: 0.81
- Reduction [29]: 23%
- Reduction [30]: 9%
- Survival [21]: 1
- Reduction [22]: 0%
- Reduction [31]: 19%
- Baseline [32]: 12.54
- Baseline [33]: 29.69
- Baseline [34]: 17.52
- Baseline [35]: 22.32
- Baseline [36]: 137.03
- Baseline [37]: 43.2

Compound: COc1cccc2c1C(=O)c1c(O)c3c(c(O)c1C2=O)C[C@@](O)(C(=O)CO)C[C@@H]3O[C@H]1C[C@H](N)[C@H](O)[C@H](C)O1 [DOXORUBICIN]
- Survival [38]: <0.1
- Survival [39]: 0.69
- Survival [40]: 0.37
- Survival [41]: 0.18
- Reduction [42]: 31%
- Reduction [43]: 63%
- Reduction [44]: 82%
- Reduction [45]: >99%
